Results on 26 compounds are retold here after ChEMBL document CHEMBL1773039, “Structure-Activity Study of Dihydrocinnamic Acids and Discovery of the Potent FFA1 (GPR40) Agonist TUG-469” (ACS Med Chem Lett, 2010).

Assay [1] addresses T1, Free fatty acid receptor 1 (Homo sapiens, UniProt O14842). Briefly: Agonist activity at human FFA1 transfected in 1321N1 cells assessed as calcium mobilization by microplate assay. Format: functional, cell-based. The method, boiled down: (§1)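 Calcium mobilization in hFFA1-expressing cells was measured as full concentration-response curves and reported as pEC50. Efficacy is % of the response to 10 μM of the reference agonist.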
(In general: A change in cytosolic calcium serves as a functional read-out for many receptors and channels.)

Assay [2] has as its target T1, Free fatty acid receptor 1. The assay is described as follows: Agonist activity at human FFA1 transfected in 1321N1 cells assessed as calcium mobilization by microplate assay relative to 10 uM TUG-20. Format: functional, cell-based. The method, boiled down:
as §1

In assay [3] the target is T2, Peroxisome proliferator-activated receptor gamma (Homo sapiens) (UniProt P37231).
T2 sequence (whole entry): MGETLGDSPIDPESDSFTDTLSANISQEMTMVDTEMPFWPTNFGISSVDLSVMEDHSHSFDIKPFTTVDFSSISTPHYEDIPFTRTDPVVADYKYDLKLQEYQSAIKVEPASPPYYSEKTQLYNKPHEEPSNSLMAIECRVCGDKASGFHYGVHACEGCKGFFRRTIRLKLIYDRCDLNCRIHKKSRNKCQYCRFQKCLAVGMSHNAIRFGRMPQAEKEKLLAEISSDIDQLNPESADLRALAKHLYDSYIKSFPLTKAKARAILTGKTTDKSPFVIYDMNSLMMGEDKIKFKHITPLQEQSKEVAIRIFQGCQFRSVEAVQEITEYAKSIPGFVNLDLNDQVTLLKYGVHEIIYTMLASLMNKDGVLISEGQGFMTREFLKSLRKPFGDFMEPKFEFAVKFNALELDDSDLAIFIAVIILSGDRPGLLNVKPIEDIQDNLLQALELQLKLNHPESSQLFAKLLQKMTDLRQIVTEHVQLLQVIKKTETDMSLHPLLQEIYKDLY
Briefly: Transactivation of human PPARgamma ligand binding domain transfected in mouse embryo fibroblasts at 100 uM after 18 hrs analyzed by photinus and renilla luciferase activity by luminometry relative to 1 uM rosiglitazone.

In assay [4] the target is T2, Peroxisome proliferator-activated receptor gamma (Homo sapiens). Briefly: Transactivation of human PPARgamma ligand binding domain transfected in mouse embryo fibroblasts assessed as renilla luciferase activity at 1 uM after 18 hrs by luminometry relative to 1 uM rosiglitazone.
The species entered for a further assay is Homo sapiens. The assay is described as follows: Selectivity for human FFA1 over human PPARgamma.
In assay [5] the target is Free fatty acid receptor 2 (Homo sapiens) (UniProt O15552). The assay is described as follows: Agonist activity at human GPR43 in HEK293 cells.
Assay [6] concerns the target Free fatty acid receptor 3 (Homo sapiens) (UniProt O14843). The assay is described as follows: Agonist activity at human GPR41 in HEK293 cells.

The structures appear in SMILES notation. Activity calls are given as the source filed them. The calls are words filed in the database; no cut-off is given here.

Free fatty acid receptor 2 (Homo sapiens), sequence (O15552 whole entry, looked up): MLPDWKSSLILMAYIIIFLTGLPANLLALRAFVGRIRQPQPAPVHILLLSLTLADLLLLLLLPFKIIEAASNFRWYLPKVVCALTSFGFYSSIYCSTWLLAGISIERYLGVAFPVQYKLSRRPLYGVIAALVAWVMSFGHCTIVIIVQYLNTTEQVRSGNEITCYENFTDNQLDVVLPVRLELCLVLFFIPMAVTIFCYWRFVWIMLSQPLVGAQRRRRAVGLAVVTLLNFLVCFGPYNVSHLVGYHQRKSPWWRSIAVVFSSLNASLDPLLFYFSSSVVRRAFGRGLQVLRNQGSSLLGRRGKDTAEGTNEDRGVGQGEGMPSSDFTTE
Free fatty acid receptor 3 (Homo sapiens), sequence (O14843 whole entry, looked up): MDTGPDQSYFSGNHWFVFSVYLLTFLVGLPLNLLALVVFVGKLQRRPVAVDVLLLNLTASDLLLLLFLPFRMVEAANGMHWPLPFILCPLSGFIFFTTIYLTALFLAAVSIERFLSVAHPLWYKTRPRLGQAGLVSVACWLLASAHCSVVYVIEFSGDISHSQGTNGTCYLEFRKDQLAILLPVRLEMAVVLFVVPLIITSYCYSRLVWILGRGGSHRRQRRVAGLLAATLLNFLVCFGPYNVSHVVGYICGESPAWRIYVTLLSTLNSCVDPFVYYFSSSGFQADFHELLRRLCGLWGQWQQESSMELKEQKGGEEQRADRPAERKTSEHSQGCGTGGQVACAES
T1 sequence (O14842 whole entry): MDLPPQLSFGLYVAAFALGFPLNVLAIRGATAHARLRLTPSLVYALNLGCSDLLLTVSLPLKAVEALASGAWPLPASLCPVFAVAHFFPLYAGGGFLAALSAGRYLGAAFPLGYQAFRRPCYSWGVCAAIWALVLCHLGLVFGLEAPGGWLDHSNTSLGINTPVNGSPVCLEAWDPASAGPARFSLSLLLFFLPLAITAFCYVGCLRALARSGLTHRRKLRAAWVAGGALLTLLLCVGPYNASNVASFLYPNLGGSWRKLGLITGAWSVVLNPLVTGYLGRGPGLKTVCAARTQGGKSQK

Broadly, the EC50 is the concentration at which the effect is half-maximal. Consider `O=C(O)CCc1ccc(NCc2ccccc2)cc1`, for which the EC50 in assay [1] was 759 nM. Besides, the Efficacy in assay [2] turned out to be 89%. In assay [3], this compound displayed an Activity of 7%. The result in assay [4], in assay [5] and in assay [6] was inactive. The compound also displayed a fold change (FC) in the assay filed under Homo sapiens above 100.
Consider `O=C(O)CCc1ccc(OCc2cccc(Oc3ccccc3)c2)cc1`, for which the EC50 in assay [1] is 57.5 nM. In addition, the Efficacy in assay [2] amounted to 98%. Further, in assay [3], the Activity amounted to 51%. The result in assay [4], in assay [5] and in assay [6] was inactive. Further, the fold change (FC) in the assay filed under Homo sapiens was above 100.
`O=C(O)CCc1ccc(NCc2ccc(-c3ccccc3)cc2)cc1`: the EC50 in assay [1] was 417 nM. The Efficacy in assay [2] came to 92%. In assay [3], this compound registered an Activity of 23%. Besides, the result in assay [4], in assay [5] and in assay [6] was inactive. In addition, the fold change (FC) in the assay listed under Homo sapiens is above 100.
Consider `O=C(O)CCc1ccc(OCc2cccc(Br)c2)cc1`, for which the EC50 in assay [1] is 89.1 nM. The Efficacy in assay [2] amounted to 99%. For the same compound, the Activity in assay [3] is 19%. Also, the result in assay [4], in assay [5] and in assay [6] was inactive. This compound also yielded a fold change (FC) in the assay filed under Homo sapiens above 100.
On to `O=C(O)CCc1ccc(NCc2ccc(Oc3ccccc3)cc2)cc1`, for which the half-maximal effective concentration (EC50) in assay [1] is 182 nM. Besides, the Efficacy in assay [2] was found to be 100%. For the same compound, the Activity in assay [3] was found to be 34%. Further, the result in assay [4], in assay [5] and in assay [6] was inactive. The compound further returned a fold change (FC) in the assay listed under Homo sapiens above 100.
For the compound `O=C(O)CCc1ccc(NCc2cccc(C(F)(F)F)c2)cc1`, the EC50 in assay [1] was 186 nM. In assay [2], the Efficacy amounted to 102%. Besides, the outcome in assay [4], in assay [5] and in assay [6] was inactive. For the same compound, the fold change (FC) in the assay filed under Homo sapiens was above 100.
Regarding `Cc1ccc(-c2cccc(COc3ccc(CCC(=O)O)cc3)c2)cc1`, the EC50 in assay [1] is 490 nM. Moreover, the Efficacy in assay [2] was found to be 86%. Also, in assay [3], the Activity came out at 15%. The outcome in assay [4], in assay [5] and in assay [6] was inactive. In addition, in the assay filed under Homo sapiens, the fold change (FC) is above 100.
As for `O=C(O)CCc1ccc(COc2ccccc2)cc1`, the EC50 in assay [1] was 6310 nM. The Efficacy in assay [2] turned out to be 88%. Further, the outcome in assay [3], in assay [4], in assay [5] and in assay [6] was inactive. The compound also gave a fold change (FC) in the assay filed under Homo sapiens above 100.
For `O=C(O)CCc1ccc(OCc2cccc(-c3ccccc3)c2)cc1`, the EC50 in assay [1] is 135 nM. Also, the Efficacy in assay [2] was found to be 105%. The compound further gave an Activity in assay [3] of 25%. Moreover, the outcome in assay [4], in assay [5] and in assay [6] was inactive. In addition, the fold change (FC) in the assay filed under Homo sapiens was above 100.
Take `O=C(O)CCc1ccc(CNc2ccccc2)cc1`: in assay [1], the EC50 is 21400 nM. The Efficacy in assay [2] is 101%. For the same compound, the outcome in assay [3], in assay [4], in assay [5] and in assay [6] was inactive. The compound also registered a fold change (FC) in the assay listed under Homo sapiens above 100.
As to `O=C(O)CCc1ccc(OCc2ccc(-c3ccccc3)cc2)cc1`, in assay [1], the EC50 was 912 nM. Moreover, in assay [2], the Efficacy is 97%. Also, the outcome in assay [3], in assay [4], in assay [5] and in assay [6] was inactive. Besides, the fold change (FC) in the assay filed under Homo sapiens is above 100.
As for `O=C(O)CCc1ccc(OCc2ccccc2)c(I)c1`, in assay [1], the EC50 is 12600 nM. Besides, the Efficacy in assay [2] came to 81%. Besides, the Activity in assay [3] stood at 42%. Further, the result in assay [4], in assay [5] and in assay [6] was inactive. For the same compound, the fold change (FC) in the assay listed under Homo sapiens is above 100.
For `Cc1ccc(-c2cccc(CNc3ccc(CCC(=O)O)cc3)c2)cc1`, the EC50 in assay [1] is 126 nM. Further, the Efficacy in assay [2] came out at 92%. Further, the Activity in assay [3] came out at 31%. In addition, the outcome in assay [4], in assay [5] and in assay [6] was inactive. For the same compound, the fold change (FC) in the assay filed under Homo sapiens was above 100.
As to `COc1ccccc1-c1cccc(COc2ccc(CCC(=O)O)cc2)c1`, the EC50 in assay [1] is 120 nM. Also, the Efficacy in assay [2] was determined as 105%. In assay [3], this compound came in with an Activity of 37%. For the same compound, the outcome in assay [4], in assay [5] and in assay [6] was inactive. Besides, in the assay listed under Homo sapiens, the fold change (FC) was above 100.
As for `CC(Oc1ccc(CCC(=O)O)cc1)c1ccccc1` (stereo unspecified), the EC50 in assay [1] was 3310 nM. For the same compound, the Efficacy in assay [2] was determined as 106%. Moreover, the result in assay [4], in assay [5] and in assay [6] was inactive. For the same compound, the fold change (FC) in the assay filed under Homo sapiens is above 100.
As to `O=C(O)CCc1ccc(NCc2cccc(Br)c2)cc1`, the EC50 in assay [1] was 174 nM. In addition, the Efficacy in assay [2] amounted to 110%. For the same compound, in assay [3], the Activity was 27%. Moreover, the result in assay [4], in assay [5] and in assay [6] was inactive. Also, the fold change (FC) in the assay listed under Homo sapiens is above 100.
Turning to `O=C(O)CCc1ccc(NCc2cccc(-c3ccccc3)c2)cc1`, the EC50 in assay [1] is 53.7 nM. Further, the Efficacy in assay [2] was found to be 101%. For the same compound, in assay [3], the Activity amounted to 33%. Besides, the outcome in assay [4], in assay [5] and in assay [6] was inactive. Further, the fold change (FC) in the assay listed under Homo sapiens was above 100.
For the compound `O=C(O)CCc1ccc(CCc2ccccc2)cc1`, the 50% effective concentration (EC50) in assay [1] was 3630 nM. Besides, in assay [2], the Efficacy was 116%. Moreover, the outcome in assay [4], in assay [5] and in assay [6] was inactive. This compound also showed a fold change (FC) in the assay listed under Homo sapiens above 100.
For the compound `O=C(O)CCc1ccc(OCc2ccccc2-c2ccccc2)cc1`, the outcome in assay [4], in assay [5] and in assay [6] was inactive. This compound also gave a fold change (FC) in the assay listed under Homo sapiens above 100.
For the compound `COc1ccccc1-c1cccc(CNc2ccc(CCC(=O)O)cc2)c1`, in assay [1], the EC50 was 69.2 nM. The Efficacy in assay [2] is 109%. The same compound had an Activity in assay [3] of 51%. Also, the outcome in assay [4], in assay [5] and in assay [6] was inactive. This compound gave a fold change (FC) in the assay filed under Homo sapiens above 100.
Regarding `O=C(O)CCc1ccc(OCc2ccccc2Br)cc1`, the EC50 in assay [1] is 447 nM. Moreover, in assay [2], the Efficacy was determined as 99%. Moreover, the result in assay [4], in assay [5] and in assay [6] was inactive. For the same compound, the fold change (FC) in the assay filed under Homo sapiens was above 100.
Turning to `O=C(O)CCc1ccc(OCc2cccc(C(F)(F)F)c2)cc1`, the EC50 in assay [1] was 83.2 nM. Further, in assay [2], the Efficacy was found to be 103%. Besides, the outcome in assay [4], in assay [5] and in assay [6] was inactive. This compound also returned a fold change (FC) in the assay listed under Homo sapiens above 100.
Take `N#Cc1cccc(COc2ccc(CCC(=O)O)cc2)c1`: the EC50 in assay [1] is 525 nM. For the same compound, the Efficacy in assay [2] is 102%. For the same compound, the result in assay [4], in assay [5] and in assay [6] was inactive. In addition, in the assay listed under Homo sapiens, the fold change (FC) is above 100.
Take `O=C(O)CCc1ccc(C#Cc2ccccc2)cc1`: in assay [1], the EC50 was 200 nM. Besides, the Efficacy in assay [2] amounted to 108%. The result in assay [4], in assay [5] and in assay [6] was inactive. In the assay filed under Homo sapiens, this compound yielded a fold change (FC) above 100.
Consider `O=C(O)CCc1ccc(OCc2ccc(Br)cc2)cc1`, for which, in assay [1], the EC50 is 550 nM. The Efficacy in assay [2] is 98%. Further, the result in assay [4], in assay [5] and in assay [6] was inactive. Moreover, the fold change (FC) in the assay listed under Homo sapiens is above 100.
As for `Cc1cc(Oc2ncc(C(F)(F)F)cc2Cl)ccc1CC1SC(=O)NC1=O` (stereo unspecified), the EC50 in assay [1] was 178 nM. The Efficacy in assay [2] is 103%.
